Lipid droplet – hepatic lipid droplet formation modulation; hit rate 0.4% among 240,000; inhibition, % at 6.5 µM; AML12 mouse hepatocytes, oleate lipid droplets, BODIPY imaging;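 active = lipid droplet intensity inhibited by at least 50%, with more than 500 cells counted; inconclusive = wells with under 300 cells, treated as cytotoxic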
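Assay system: AML12 mouse liver cells | Compound dosing: One dose, 6.5 µM compound | Read-out basis: Droplet intensity reduction, % inhibition | Measured by: Fluorescence imaging, 20x objective, two fields per well | Schedule: Overnight treatment with compound plus oleate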
CHT PAM – human CHT allosteric activation. Q9GZV3. CHT-expressing cells, membrane potential dye, choline EC20; hits give high values; LV-AA mutant CHT in HEK293 cells. hit rate 0.49% among 310,000. B-score at 10 µM;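 active = initial fluorescence not abnormally high and integrated response B-score, plate-corrected, over 3 SD above library mean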
HSF1 inhib – HSF1 inhibition; NIH3T3-HGL HSE-luciferase, MG132-induced, luminescence 8 h; hits give low values; AID 2098; activity change, negative = inhibition, % at 7.5 µM (by protocol); hit rate 0.77% among 300,000;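 active = more than half of replicate wells show activity change below -50%, luminescence cut by over half; inconclusive = some wells, but at most half, below -50%; inactive = no replicate well below -50%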;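 also: luciferase reports HSF-1 transcriptional activity via heat shock element; 0% = median of DMSO wells and -100% = zero luminescence signal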
CHT inh – human CHT choline transport inhibition. Q9GZV3. CHT-expressing cells, membrane potential dye, choline response; hits give low values. B-score at 10 µM. hit rate 0.86% among 310,000. AID 488975;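 active = B-score over 3 SD under the library average, and starting fluorescence ratio not unusually high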;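 also: choline stimulus applied at its EC90 after an EC20 pre-addition; B-score computed on integrated fluorescence ratio after choline addition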
PHOSPHO1 inh – blocks human PHOSPHO1 phosphatase activity | recombinant PHOSPHO1, absorbance phosphatase assay | AID 1565 | hit rate 1.1% among 290,000 | inhibition, % at 13.3 µM; in the data active = inhibition above about 60%
Target sequence (Q8TCT1 whole entry, looked up): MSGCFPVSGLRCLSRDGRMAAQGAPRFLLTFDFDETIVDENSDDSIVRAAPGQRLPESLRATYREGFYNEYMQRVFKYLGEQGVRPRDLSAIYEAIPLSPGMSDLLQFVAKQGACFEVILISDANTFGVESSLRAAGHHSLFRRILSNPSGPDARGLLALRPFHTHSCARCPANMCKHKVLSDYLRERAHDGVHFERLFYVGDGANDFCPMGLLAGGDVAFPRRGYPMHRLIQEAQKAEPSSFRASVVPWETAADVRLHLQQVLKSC
HSF-1 act – increases HSF-1 driven luciferase reporter signal; NIH3T3-HGL HSF-1 luciferase reporter, MG132, 8 h; 100% = twice DMSO control signal; activation, % at 9 µM; hit rate 1.7% among 300,000; AID 504408;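 active = mean replicate activation of at least 50% with a set share of replicates each reaching 50%; inconclusive = only one of those two conditions met; inactive = mean below 50% and too few replicates reaching it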;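 also: 0% = median of the neutral control wells and 100% = twice that signal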
CHT block conf – confirmation of human choline transporter CHT inhibitors; shares compounds with CHT inh; CHT-expressing cells, choline membrane potential dye; LV-to-AA substituted CHT, HEK293 cells; CHT activity remaining % of control (hits give low values), % at 10 µM; hit rate 70% among 2,400;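 active = choline transporter activity left, mean of duplicates at 10 µM, below buffer-only control mean minus 3 SD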;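 also: depolarization triggered by choline at its EC90 following an EC20 pre-addition; 0% = hemicholinium-3 full block and 100% = buffer-only control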
HEK293 MPD ctr – counter-screen for CHT inhibitors: effect in parental HEK293 cells; shares compounds with CHT inh; membrane potential dye, choline response; active = decrease or increase beyond buffer ±3SD; membrane potential ratio readout (active if shifted either direction beyond buffer ±3SD; no single direction) at 10 µM; hit rate 4% among 2,400;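 also: parental cells lack the transporter so any hit is non-specific; ratio is peak minus trough fluorescence over baseline after EC90 choline challenge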
Starred values were filed as active, the others as inactive; i = inactive; ? = inconclusive; nt = no result shown. This is a sample that favours compounds with a hit; in the whole collection about 4.9% have one here.

SMILES	Lipid droplet	CHT PAM	HSF1 inhib	CHT inh	PHOSPHO1 inh	HSF-1 act	CHT block conf	HEK293 MPD ctr
CC(C)(C)NC(=O)C1CC1(c1ccccc1)c1ccccc1 (configuration not stated)	-14.5	i	3.0	i	19.7	0.0	nt	nt
CCN(CCCNC(=O)C1CCN(S(=O)(=O)c2c(C)[nH]c(=O)[nH]c2=O)CC1)c1cccc(C)c1	-10.9	i	-1.2	i	9.4	7.5	nt	nt
COc1ccccc1/C=C1\SC(=O)N(CC(=O)NCCCn2ccnc2)C1=O	-28.0	i	-2.3	-7.06*	12.0	2.7	68.6%*	i
COc1cc(OC)c2c(-c3ccccc3)cc(=O)oc2c1C(CCN1CCCCC1)c1ccc2c(c1)OCO2 (configuration not stated)	35.8	i	-3.1	-9.46*	13.0	-19.0	44.6%*	i
Cc1cc(O)ccc1NS(=O)(=O)c1ccc2c3c(cccc13)C(=O)N2	-6.1	i	-6.9	-6.52*	16.0	5.2	57.0%*	i
O=C(NNC(=S)NC(=O)C12CC3CC(CC(C3)C1)C2)c1ccncc1	-11.2	i	-4.2	-9.62*	65.8*	-9.7	52.5%*	i
NC(=O)CC(NC(=O)c1ccccc1)c1ccc(N2CCCCCCC2)c([N+](=O)[O-])c1 (configuration not stated)	-2.4	i	-0.6	-11*	-7.3	-23.0	1.4%*	i
Cc1cccc2c(=O)cc(C)n(Cc3ccccc3)c12	-8.0	i	-0.4	i	3.2	-2.6	nt	nt
CC1CCCN(CCCNC(=O)c2nn(C)c3c2CSc2ccccc2-3)C1 (configuration not stated)	-1.7	i	0.1	-6.15*	11.9	11.8	23.4%*	i
Cc1cc(SCc2cc(=O)n3ccsc3n2)nc2ccccc12	-24.8	i	3.9	-12.8*	4.1	10.0	-1.4%*	i
CCc1nnc(NS(=O)(=O)c2ccc(NC(=O)/C=C/c3ccccc3Cl)cc2)s1	6.0	i	0.8	-5.57*	42.1	9.9	51.0%*	i
CCCN1CCN(C(=S)Nc2ccc3nc(N4CCN(CC)CC4)cc(C)c3c2)CC1	2.7	i	-3.2	-9.17*	20.3	-4.1	22.2%*	i
Cn1c(COc2ccccc2O)[n+](C)c2ccccc21	-0.8	i	-3.7	i	30.8	-4.8	nt	nt
COc1cc(O)c(C(CC(=O)N2CCN(c3ccccc3)CC2)c2ccc(N(C)C)cc2)c(OC)c1 (configuration not stated)	14.1	i	13.7	-10.5*	26.5	19.5	i	i
CC1(C(=O)N/N=C/c2ccc([N+](=O)[O-])o2)CC1(Br)Br (configuration not stated)	0.3	i	6.5	i	1.0	-1.2	nt	nt
CCOC(=O)N1CCN(C(=O)CCCn2c(=O)[nH]c3ccccc3c2=O)CC1	nt	i	-1.2	-5.88*	11.1	3.3	5.0%*	i
CCCc1cc(=O)[nH]c(SCc2nc3ccccc3s2)n1	nt	i	19.3	-5.04*	-22.8	61.6*	66.3%*	i
Nc1ncc(Br)cc1S(=O)(=O)Nc1cc(C(F)(F)F)cc(C(F)(F)F)c1	-7.0	i	-1.6	-11.5*	22.3	-6.5	28.6%*	i
O=C(Nc1nnc(C(F)(F)F)s1)C1COc2ccccc2O1 (configuration not stated)	-8.3	i	8.9	-5.36*	-2.1	12.3	49.5%*	i
CCC(C(=O)Nc1ccc(OC)c(Cl)c1)c1ccccc1 (configuration not stated)	-25.1	i	1.2	-6.58*	4.2	8.5	i	i
O=C(CCl)N(C1CCCC1)C1CCS(=O)(=O)C1 (configuration not stated)	-11.2	i	0.0	-5.06*	22.4	-10.6	i	i
CC(=O)Nc1ccc(Nc2nc(-c3cc4ccccc4oc3=O)cs2)cc1	5.7	i	17.3	i	24.1	-2.7	nt	nt
Cc1ccc(C)c(NC(=S)Nc2ccc(S(=O)(=O)Nc3ncccn3)cc2)c1	11.0	i	0.3	i	-7.8	-11.7	nt	nt
CCC(C(=O)NCc1ccccc1OC)c1ccccc1 (configuration not stated)	-36.9	i	nt	i	7.3	nt	i	i
C#CCOc1ccc(C2C3=C(CC(C)(C)CC3=O)N(CC(=O)O)C3=C2C(=O)CC(C)(C)C3)cc1	3.6	i	-1.0	i	29.5	21.8	nt	nt
SMILES	Lipid droplet	CHT PAM	HSF1 inhib	CHT inh	PHOSPHO1 inh	HSF-1 act	CHT block conf	HEK293 MPD ctr
Cc1ccc(S(=O)(=O)Oc2ccccc2/C=C2/SC(=O)NC2=O)cc1	8.7	i	-6.5	-5.97*	28.8	-5.9	56.7%*	i
CSc1ccccc1C(=O)Nc1ncc(C)s1	nt	i	12.9	i	-2.0	12.2	nt	nt
Cc1noc(C)c1CSCC(=O)N1CCN(c2ccc(F)cc2)CC1	nt	i	11.7	i	-4.9	9.8	nt	nt
CCOc1ccc(S(=O)(=O)n2cc(-c3ccc(F)cc3)c(N)n2)cc1	-13.4	i	6.2	i	0.9	14.5	nt	nt
CS(=O)(=O)c1nc(-c2ccc(Br)cc2)n[nH]1	-1.8	i	2.7	i	-1.1	0.7	nt	nt
CCCN1CCC(Oc2cccc(C(=O)NCCc3ccccc3)c2)CC1	-23.1	i	5.5	-11.3*	-5.4	43.0	6.5%*	i
COc1ccc(/C=C2/SC(=S)N(CCCC(=O)N3CCN(C)CC3)C2=O)cc1	-14.7	i	-40.4	-6.45*	33.5	-32.0	42.4%*	i
Cc1ccc(C(C[N+](=O)[O-])c2c(C)[nH]n(-c3ccccc3)c2=O)cc1 (configuration not stated)	-20.6	i	-18.6	i	-11.4	-22.9	nt	nt
COc1ccc(CNC(=O)COc2cc3c(c4oc(=O)cc(C)c24)CCC(C)(C)O3)cc1	nt	i	6.9	i	23.9	-6.7	nt	nt
CCN(C(=O)CSc1nc2ccccc2c(=O)n1-c1ccc(C)cc1)C1CCS(=O)(=O)C1 (configuration not stated)	-20.1	i	3.2	i	-7.8	-5.9	nt	nt
CCN(CC(=O)Nc1cccc(OC)c1)c1ncnc2sc(C)c(C)c12	-1.1	i	4.8	-5.48*	9.1	19.5	68.8%*	i
CCn1cc(C(=O)OCC(=O)Nc2cccc(Cl)c2Cl)c(=O)c2ccc(C)nc21	12.5	i	-9.5	i	13.3	-8.3	nt	nt
O=C(O)CC1C(=O)NCCN1Cc1cccs1 (configuration not stated)	26.3	i	-6.3	i	-1.1	9.3	nt	nt
COc1cccc(C(=O)Nc2nnc(-c3ccccc3)s2)c1	nt	i	26.0	i	2.0	45.7	nt	nt
